Data as given in the array DNA melting data of Ke et al. (doi:10.1101/2024.01.08.574731).

How the values were obtained:
[1] = folding enthalpy; higher = less favourable; fluorescence melt of hairpins on a sequencing array, two-state fit; settings: sodium 0.088 M
In short: (§1)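 Bootstrapped two-state fits yielded melting temperature and folding enthalpy for library hairpins. Cy3 fluorescence, with annealed Cy3 and quencher oligos, was imaged on a sequenced MiSeq flow cell in 50 mM Na-HEPES pH 8.0, 25 mM NaCl in 2.5 °C steps up to 60 °C, and normalised to pre-quench Cy3 and to control constructs. Four replicates were combined by inverse variance, and fitted temperatures were raised by 9.35 °C to match UV melts.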

[2] = melting temperature; fluorescence melt of hairpins on a sequencing array, two-state fit, raised by 9.35 °C to match UV melts; settings: sodium 0.088 M
In short: as §1

Row | Sequence | folding enthalpy [1] [kcal/mol] | Tm [2] [°C]
1 | GATTGCGAAAGCATATC ((((((....))).))) | -16.5 | 42.9
2 | GTTACGTCGAAAGACAAC (((..(((....)))))) | -10.3 | 24.5
3 | GCGGCCGAAAGGCTCCGC ((((((....)))..))) | -16.8 | 53.8
4 | GCATCCGAAAGGACTTGC ((((((....)))..))) | -19.4 | 32.9
5 | GAATGCGGAAACGTATTC ((((.((....)).)))) | -35.2 | 47.6
6 | GATGCCGAAAGGCCATC ((((((....))).))) | -14.2 | 46.9
7 | GTACTCGGAAACGGGTAC ((((.((....)).)))) | -42.6 | 50.6
8 | GACCTTGGAAACAAAGTC (((.(((....))).))) | -20.3 | 26
9 | GTGGACCGAAAGGTCAC (((.(((....)))))) | -10.4 | 53.7
10 | GTAGTCGGAAACGATTGC (.(.(((....))).).) | -17.2 | 31.2
11 | GTAAGCGGAAACGCTCAC ((.((((....)))).)) | -13.4 | 37.7
12 | GCGTGACGAAAGTCCCGC (((.(((....))).))) | -21.9 | 59.8
13 | GCGTCTCTACGC ((((....)))) | -24.4 | 52.9
14 | GCCCCTGGAAACGGGGGC (((((.(....).))))) | -33.7 | 66.6
15 | GGGTTGGGAAACCAATCC ((.((((....)))).)) | -32.8 | 50.8
16 | AGATGGAAACATCT (((((....))))) | -19 | 42.1
17 | GATCTGCTCCAGATC ((((((...)))))) | -31.1 | 50.4
18 | TGGTGGAAACACCA (((((....))))) | -22.2 | 52.4
19 | GTACGGCGAAAGCCATAC (((.(((....))).))) | -17.7 | 42.1
20 | GATCCTAAAAAGGATC ((((((....)))))) | -27.9 | 47.6
21 | GAGAAACGAAAGTTCCTC (((.(((....))).))) | -27 | 36.5
22 | GAACAGCGAAAGCTCTTC (((.(((....))).))) | -14.5 | 34.3
23 | GTGCTTGGAAACAGGCAC ((((.((....)).)))) | -41 | 53.4
24 | GATCGGGAGACCGATC ((((((....)))))) | -32.6 | 63.8

Row | Sequence | folding enthalpy [1] [kcal/mol] | Tm [2] [°C]
25 | GGAGATGGAAACGTTTCC (((.(.(....).).))) | -16.5 | 32.9
26 | GTAGCCGAAAGGCCTTAC ((((((....)))..))) | -9.41 | 33.5
27 | ACAGAGAAATCTGT (((((....))))) | -13.6 | 32.7
28 | GTGTTACGAAAGTATCAC (((.(((....))).))) | -30.7 | 46.8
29 | GTACCTGAAAAGGTAC ((((((....)))))) | -31.6 | 60
30 | GGGTCCGAAAGGAAGCCC ((((((....)))..))) | -18.8 | 46.9
31 | GCTGTGCGAAAGCTCCGC ((.(.((....)).).)) | -14.5 | 40
32 | GTCTACGAAAGTACGAC ((((((....))).))) | -22.8 | 38.1
33 | GTCTTCGGAAACAAAGAC (((((.(....).))))) | -29.7 | 32.3
34 | GCCCTAACGAAAGTTGGC (((..(((....)))))) | -20.7 | 38.5
35 | GTAGACGGAAACGTCTAC (((((((....))))))) | -50.1 | 61.3
36 | GCGCTCGAAAGAGGACGC ((((((....)))..))) | -23.7 | 50
37 | GAGAATGGAAACATTCCC (.(((((....))))).) | -19.6 | 31.2
38 | GCGTCAGGAAACTAACGC ((((.((....)).)))) | -28.1 | 44.7
39 | GCCTCGCGAAAGCGTTGC ((..(((....)))..)) | -15.7 | 39.9
40 | GATCCATACTTGGATC ((((((....)))))) | -37.3 | 54.4
41 | GATCTCCAAGGAGATC ((((((....)))))) | -35 | 55.7
42 | GCATACACGAAAGTGTGC (((..(((....)))))) | -16.1 | 45.9
43 | GTTTAGGGAAACTTAGAC ((.((.(....).)).)) | -13.6 | 32.8
44 | GGGAGCGGAAACGCCCCC (((.(((....))).))) | -27.4 | 61.4
45 | CGATCGGAAACGAGCTCG ((((((....)))..))) | -11.5 | 29.8
46 | GCGGCGCGAAAGCTCTGC ((.(.((....)).).)) | -22.9 | 47.4
47 | GCTCTGCGAAAGCAGCGC ((.((((....)))).)) | -17.3 | 57.6
48 | GCGTGAGCACGC ((((....)))) | -12.7 | 62.6

Row | Sequence | folding enthalpy [1] [kcal/mol] | Tm [2] [°C]
49 | GGGCGTCGAAAGACACCC (((.(((....))).))) | -43.8 | 58.9
50 | GTCTGTGGAAACGCAGAC (((((.(....).))))) | -48 | 53.8
51 | GACCGCGAAAGCGGGTC ((((((....))).))) | -11.9 | 68.8
52 | GGGGGCGAAAGCCTTCCC ((((((....)))..))) | -13.1 | 42.3
53 | GAATCCGAAAGGAGGTTC ((((((....)))..))) | -10.9 | 26.2
54 | GATCCTCACAAGGATC ((((((....)))))) | -33.6 | 53
55 | GAAGAACGAAAGTTATTC (((.(((....))).))) | -31.6 | 42.5
56 | GACGTTGGAAACAACGCC (.(((((....))))).) | -12.4 | 48.8
57 | GGCACCGAAAGGTTGCC ((((((....))).))) | -30.9 | 63
58 | GATCCCGAAGGGGATC ((((((....)))))) | -19.7 | 65.5
59 | GATCGAGTGTCGATC ((((((...)))))) | -37.6 | 49.8
60 | GTGTTTCGAAAGAACAC (((.(((....)))))) | -32.3 | 46.9
61 | GATCCTACAAGGATC ((((((...)))))) | -33.6 | 54.5
62 | GCAATCGGAAACGATTGC (((((((....))))))) | -41.9 | 69.2
63 | GACATTGGAAACAGTGTC ((((.((....)).)))) | -33.1 | 42.6
64 | GTCGGAGGAAACTTCGGC (.((.((....)).)).) | -24.3 | 38.4
65 | GATCATCAGGATGATC ((((((....)))))) | -36 | 50.6
66 | GGATAAGGAAACTTGTCC (((.(((....))).))) | -29.6 | 39.2
67 | GATCGTGGGACGATC ((((((...)))))) | -30 | 53.8
68 | GATCACTATGGTGATC ((((((....)))))) | -41.5 | 59
69 | GCGTGTACACGC ((((....)))) | -28.5 | 67.6
70 | GCCCGAGGAAACCCGGAC (.(((.(....).))).) | -19.3 | 32.7
71 | GATCTTTGGAAGATC ((((((...)))))) | -26.6 | 41.2
72 | GTCTACGAAAGTATGGAC ((((((....)))..))) | -16.3 | 31.3

Row | Sequence | folding enthalpy [1] [kcal/mol] | Tm [2] [°C]
73 | GATCGGACACCGATC ((((((...)))))) | -33.4 | 57.1
74 | GGTAGCGCGAAAGCGACC (((..(((....)))))) | -13.3 | 40
75 | GAGGGAACGAAAGTTCTC (((..(((....)))))) | -13.7 | 37.7
76 | GATCGTCTGTACGATC ((((((....)))))) | -38.3 | 55.7
77 | GATCCTCTCTAGGATC ((((((....)))))) | -38.2 | 51.6
78 | GATCTAACTCTAGATC ((((((....)))))) | -21.1 | 39.6
79 | GATCAAACATTTGATC ((((((....)))))) | -30.2 | 42.4
80 | GCCCTGGGAAACCAGGAC (.(((((....))))).) | -13.7 | 48.6
81 | GATGGGGGAAACCTCATC ((((.((....)).)))) | -28.4 | 46.3
82 | GAAGACGAAAGTCTTTTC ((((((....)))..))) | -13.4 | 47.1
83 | GTGTTCGGAAACGAATAC ((.((((....)))).)) | -31.7 | 49.2
84 | GATCAACAATTTGATC ((((((....)))))) | -26.8 | 38
85 | GCCTCGGGAAACCGAGAC (.(((((....))))).) | -15.8 | 46.2
86 | GGTATGGGAAACTGTACC ((((..(....)..)))) | -21.9 | 36.1
87 | GGACTAGCGAAAGCTTCC (((..(((....)))))) | -10.7 | 27.5
88 | GAGGTGGGAAACTACCTC (((((.(....).))))) | -41.1 | 49.7
89 | GGTGCCGAAAGGCAACC ((((((....))).))) | -19.6 | 66.1
90 | GATCTGGTTGCAGATC ((((((....)))))) | -42.9 | 51.1
91 | GCATCACCGAAAGGTTGC (((..(((....)))))) | -19.1 | 37.4
92 | GATCTCTAACGAGATC ((((((....)))))) | -33.4 | 49.4
93 | GATGACGGAAACGCCATC ((((.((....)).)))) | -32.3 | 48.3
